Experimental data taken from ChEMBL document CHEMBL1139418, “Synthesis and SAR of novel parenteral anti-pseudomonal cephalosporins: discovery of FR264205” (Bioorg Med Chem Lett, 2008).
≈ marks a conversion by molar mass, not a printed value.

Columns and labels:
Pseudomonas aeruginosa [1] = test: Antipseudomonal activity against Pseudomonas aeruginosa clinical isolates by CLSI method; format: functional
Mus musculus = test: Induction of convulsion in intracerebroventricular dosed mouse; format: organism-based; conditions: in vivo, icv_or_intrathecal
Pseudomonas aeruginosa [2] = test: Antipseudomonal activity against Pseudomonas aeruginosa class C AmpC(1d) beta-lactamase-induced clinical isolate FP1380 by CLSI method; format: functional; conditions: 24 h
Pseudomonas aeruginosa [3] = test: Antipseudomonal activity against Pseudomonas aeruginosa class A TEM beta-lactamase-induced clinical isolate FP2056 by CLSI method; format: functional
Pseudomonas aeruginosa [4] = test: Outer-membrane permeability assessed as ratio of MIC for Pseudomonas aeruginosa in absence of DEAE-dextran to MIC for Pseudomonas aeruginosa in presence of DEAE-dextran; format: functional
In short: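 MIC per CLSI method, measured for each strain with and without the outer-membrane permeabilizer DEAE-dextran. Permeability index is the ratio of MIC without additive to MIC with additive.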

[5] = Pseudomonas aeruginosa, read-out: MIC50

| Structure (SMILES) | MIC50 (Pseudomonas aeruginosa [1]; [5]) [µg/mL] | MIC (Pseudomonas aeruginosa [2]) [µg/mL] | MIC (Pseudomonas aeruginosa [3]) [µg/mL] | MIC50 (Pseudomonas aeruginosa [1]) [µg/mL] | ED50 (Mus musculus) [µg] | Ratio (Pseudomonas aeruginosa [4]) |
| --- | --- | --- | --- | --- | --- | --- |
| Cn1c(N)c(CN)c[n+]1CC1=C(C(=O)[O-])N2C(=O)[C@@H](NC(=O)/C(=N\OC(C)(C)C(=O)O)c3nsc(N)n3)[C@H]2SC1 | 0.5 (≈ 0.841 µM) | 8 (≈ 13.5 µM) | 0.5 (≈ 0.841 µM) | – | 39.3 | – |
| Cn1c(N)c(/C=C/CN)c[n+]1CC1=C(C(=O)[O-])N2C(=O)[C@@H](NC(=O)/C(=N\OC(C)(C)C(=O)O)c3nsc(N)n3)[C@H]2SC1 | 0.5 (≈ 0.806 µM) | 2 (≈ 3.22 µM) | 1 (≈ 1.61 µM) | – | 122 | – |
| CO/N=C(/C(=O)N[C@@H]1C(=O)N2C(C(=O)[O-])=C(C[n+]3ccn4ncccc43)CS[C@H]12)c1nsc(N)n1 | 2 (≈ 3.88 µM) | 32 (≈ 62.1 µM) | 2 (≈ 3.88 µM) | – | 230 | – |
| CC(C)(O/N=C(\C(=O)N[C@@H]1C(=O)N2C(C(=O)[O-])=C(C[n+]3ccc(CCN)cc3)CS[C@H]12)c1nsc(N)n1)C(=O)O | 1 (≈ 1.69 µM) | 4 (≈ 6.77 µM) | 1 (≈ 1.69 µM) | – | – | 8 |
| Cn1c(N)c(CNC(=N)N)c[n+]1CC1=C(C(=O)[O-])N2C(=O)[C@@H](NC(=O)/C(=N\OC(C)(C)C(=O)O)c3nsc(N)n3)[C@H]2SC1 | 0.5 (≈ 0.785 µM) | 1 (≈ 1.57 µM) | 0.5 (≈ 0.785 µM) | 0.5 (≈ 0.785 µM) | 4.69 | – |
| CC(C)(O/N=C(\C(=O)N[C@@H]1C(=O)N2C(C(=O)[O-])=C(C[n+]3ccccc3)CS[C@H]12)c1csc(N)n1)C(=O)O [CEFTAZIDIME] | 2 (≈ 3.66 µM) | 128 (≈ 234 µM) | 2 (≈ 3.66 µM) | – | 71 | – |
| Cn1c(N)c(NC(=O)NCCN)c[n+]1CC1=C(C(=O)O)N2C(=O)[C@@H](NC(=O)/C(=N\OC(C)(C)C(=O)[O-])c3nsc(N)n3)[C@H]2SC1 [CEFTOLOZANE] | 0.5 (≈ 0.75 µM) | 2 (≈ 3 µM) | 0.5 (≈ 0.75 µM) | – | 428 | – |

The next lines start with results.

| MIC50 (Pseudomonas aeruginosa [1]; [5]) [µg/mL] | MIC (Pseudomonas aeruginosa [2]) [µg/mL] | MIC (Pseudomonas aeruginosa [3]) [µg/mL] | MIC50 (Pseudomonas aeruginosa [1]) [µg/mL] | Structure (SMILES) | ED50 (Mus musculus) [µg] | Ratio (Pseudomonas aeruginosa [4]) |
| --- | --- | --- | --- | --- | --- | --- |
| 1 | 16 | 1 | – | CC(C)(O/N=C(\C(=O)N[C@@H]1C(=O)N2C(C(=O)[O-])=C(C[n+]3ccc(N)n3CCO)CS[C@H]12)c1nsc(N)n1)C(=O)O.Cl | 46.9 | 64 |
| 0.5 (≈ 0.784 µM) | 2 (≈ 3.14 µM) | 0.5 (≈ 0.784 µM) | – | Cn1c(N)c(NC(=O)CN)c[n+]1CC1=C(C(=O)[O-])N2C(=O)[C@@H](NC(=O)/C(=N\OC(C)(C)C(=O)O)c3nsc(N)n3)[C@H]2SC1 | > 200 | – |
| 1 (≈ 1.78 µM) | 32 (≈ 56.9 µM) | 1 (≈ 1.78 µM) | – | CC(C)(O/N=C(\C(=O)N[C@@H]1C(=O)N2C(C(=O)[O-])=C(C[n+]3cccc(N)c3)CS[C@H]12)c1nsc(N)n1)C(=O)O | – | 32 |
| 1 (≈ 1.65 µM) | 8 (≈ 13.2 µM) | 1 (≈ 1.65 µM) | – | CC(C)(O/N=C(\C(=O)N[C@@H]1C(=O)N2C(C(=O)[O-])=C(C[n+]3cccc(NC(=N)N)c3)CS[C@H]12)c1nsc(N)n1)C(=O)O | – | 16 |
| 1 | 16 | 1 | – | CC(C)(O/N=C(\C(=O)N[C@@H]1C(=O)N2C(C(=O)O)=C(C[n+]3ccc4n3CCN4)CS[C@H]12)c1nsc(N)n1)C(=O)O.O=S(=O)([O-])O | – | – |
| 1 | 4 | 1 | – | CC(C)(O/N=C(\C(=O)N[C@@H]1C(=O)N2C(C(=O)O)=C(C[n+]3ccc4n3CCCN4)CS[C@H]12)c1nsc(N)n1)C(=O)O.O=S(=O)([O-])O | – | – |
| 2 (≈ 3.65 µM) | 32 (≈ 58.4 µM) | 1 (≈ 1.83 µM) | – | CC(C)(O/N=C(\C(=O)N[C@@H]1C(=O)N2C(C(=O)[O-])=C(C[n+]3ccccc3)CS[C@H]12)c1nsc(N)n1)C(=O)O | – | – |
| 1 (≈ 1.63 µM) | 8 (≈ 13.1 µM) | 1 (≈ 1.63 µM) | – | CC(C)(O/N=C(\C(=O)N[C@@H]1C(=O)N2C(C(=O)[O-])=C(C[n+]3ccc(N)n3CCCF)CS[C@H]12)c1nsc(N)n1)C(=O)O | – | – |
| 1 (≈ 1.77 µM) | 32 (≈ 56.6 µM) | 1 (≈ 1.77 µM) | – | Cn1c(N)cc[n+]1CC1=C(C(=O)[O-])N2C(=O)[C@@H](NC(=O)/C(=N\OC(C)(C)C(=O)O)c3nsc(N)n3)[C@H]2SC1 | – | – |
